We go through 3 molecules from ChEMBL document CHEMBL1130078, “Discovery of an orally active series of isoxazoline glycoprotein IIb/IIIa antagonists” (J Med Chem, 1997).

What is called IC50 is the midpoint of a concentration-inhibition curve. Usually inhibition in vivo stands for how much of the control response was suppressed. Broadly, the Inhibition is the share of the control response that was lost under treatment.

Assay [1] deals with T1, Integrin alpha-IIb/beta-3 (Homo sapiens, UniProt P05106+P08514). Briefly: In vitro inhibition of ADP-induced platelet aggregation in human platelet rich plasma (hPRP). The class given is functional, cell-free.
For assay [2], the system named is Rhesus monkey. Kind of assay: Inhibition of ex vivo aggregation in 2 hr after oral dose of 0.3 mg/kg to rhesus monkey. The class given is functional, Cercopithecidae. Particulars: Macaca mulatta. An outline of the steps: (§1)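 Rhesus monkeys of either sex, 8–15 years, 6–10 kg, at least two animals/sex per dose, n = 8. Oral gavage by feeding tube of a solution in 0.9% saline (0.5 mL/kg), then water flush. Blood was drawn at various time points from the femoral or saphenous vein into citrate for ex vivo ADP (100 μM)-induced aggregation.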

For assay [3], the system named is Rhesus monkey. Briefly: Inhibition of ex vivo aggregation over 12 hr after oral dose of 0.3 mg/kg to rhesus monkey. In kind it is functional, Cercopithecidae. Conditions: Macaca mulatta. Summed up:
as §1

The test system of assay [4] is Canis familiaris. Briefly: Inhibition of platelet aggregation for 12 hr after oral dose of 0.3-0.4 mg/kg to dog. The class given is functional, Canis lupus familiaris. Summed up: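 Dogs dosed orally at 0.1–0.4 mg/kg; ex vivo ADP (100 μM)-induced platelet aggregation followed over time up to 12 h, n = 4.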
Assay [5] has as its system Canis familiaris. Kind of assay: Inhibition of ex vivo platelet aggregation after intravenous administration of bolus dose of 0.025 mg/kg to dog. In kind it is functional. Particulars: Canis lupus familiaris. An outline of the steps: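 Dogs given an iv bolus. Ex vivo ADP (100 μM)-induced platelet aggregation measured in samples taken over 5 h.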
The target of assay [6] is T1, Integrin alpha-IIb/beta-3.
Assay [7] deals with T1, Integrin alpha-IIb/beta-3. This is another data set of the same source.

T1 sequence (P05106 27-788 limits assumed): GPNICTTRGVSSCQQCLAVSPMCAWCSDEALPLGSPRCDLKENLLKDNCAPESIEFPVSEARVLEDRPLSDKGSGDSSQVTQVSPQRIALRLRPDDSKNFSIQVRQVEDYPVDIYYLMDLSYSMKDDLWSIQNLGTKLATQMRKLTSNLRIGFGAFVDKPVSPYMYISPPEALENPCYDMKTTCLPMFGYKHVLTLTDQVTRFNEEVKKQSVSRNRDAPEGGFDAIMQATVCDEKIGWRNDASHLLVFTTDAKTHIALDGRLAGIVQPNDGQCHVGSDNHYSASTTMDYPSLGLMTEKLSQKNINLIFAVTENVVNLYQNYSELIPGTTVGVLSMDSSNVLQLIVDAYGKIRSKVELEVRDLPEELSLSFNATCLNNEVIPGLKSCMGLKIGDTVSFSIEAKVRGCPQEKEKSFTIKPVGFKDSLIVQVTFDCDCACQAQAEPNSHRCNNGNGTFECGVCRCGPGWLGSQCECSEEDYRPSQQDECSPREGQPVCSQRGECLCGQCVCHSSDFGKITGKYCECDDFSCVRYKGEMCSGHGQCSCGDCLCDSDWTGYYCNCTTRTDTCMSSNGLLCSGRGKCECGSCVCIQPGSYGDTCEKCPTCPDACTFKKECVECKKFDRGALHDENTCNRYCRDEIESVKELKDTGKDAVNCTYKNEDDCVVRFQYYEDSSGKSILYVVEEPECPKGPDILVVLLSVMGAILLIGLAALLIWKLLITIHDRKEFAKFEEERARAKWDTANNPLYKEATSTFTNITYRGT
T1 sequence (P08514 32-887 limits assumed): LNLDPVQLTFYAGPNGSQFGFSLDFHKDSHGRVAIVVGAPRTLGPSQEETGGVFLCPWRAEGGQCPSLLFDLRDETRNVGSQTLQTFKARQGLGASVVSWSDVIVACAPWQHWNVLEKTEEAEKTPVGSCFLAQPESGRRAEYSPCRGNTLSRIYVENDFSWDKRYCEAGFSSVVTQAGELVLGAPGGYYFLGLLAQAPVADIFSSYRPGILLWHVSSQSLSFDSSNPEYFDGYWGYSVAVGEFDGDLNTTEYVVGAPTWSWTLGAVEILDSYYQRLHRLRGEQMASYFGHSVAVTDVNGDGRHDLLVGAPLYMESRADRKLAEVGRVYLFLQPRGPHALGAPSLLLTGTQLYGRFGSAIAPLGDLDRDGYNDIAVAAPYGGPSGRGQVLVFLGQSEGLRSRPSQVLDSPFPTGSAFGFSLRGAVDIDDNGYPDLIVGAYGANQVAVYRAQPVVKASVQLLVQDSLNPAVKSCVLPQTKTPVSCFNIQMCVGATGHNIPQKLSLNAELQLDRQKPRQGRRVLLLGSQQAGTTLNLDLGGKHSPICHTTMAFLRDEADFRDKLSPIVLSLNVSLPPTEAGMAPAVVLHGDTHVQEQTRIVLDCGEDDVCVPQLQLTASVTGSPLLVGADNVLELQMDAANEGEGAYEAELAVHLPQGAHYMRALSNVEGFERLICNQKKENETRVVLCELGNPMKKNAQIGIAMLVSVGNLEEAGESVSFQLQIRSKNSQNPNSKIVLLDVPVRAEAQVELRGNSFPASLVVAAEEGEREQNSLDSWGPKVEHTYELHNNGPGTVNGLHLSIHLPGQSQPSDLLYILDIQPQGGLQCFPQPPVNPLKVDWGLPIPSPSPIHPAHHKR
T1 sequence (P08514 891-1039 limits assumed): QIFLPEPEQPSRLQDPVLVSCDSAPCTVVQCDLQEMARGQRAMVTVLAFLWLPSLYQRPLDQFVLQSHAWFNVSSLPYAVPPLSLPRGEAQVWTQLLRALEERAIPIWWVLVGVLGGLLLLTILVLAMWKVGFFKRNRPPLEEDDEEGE

With `N=C(N)c1ccc(C2=NOC(CC(=O)NCCC(=O)O)C2)cc1` (configuration not stated), inhibition in assay [1] was half-maximal at 240 nM (IC50).

For the molecule `CCCCOC(=O)N[C@@H](CNC(=O)CC1CC(c2ccc(C(=N)N)cc2)=NO1)C(=O)OC.Cl` (some centres not stated), the inhibition in vivo at 0.3 mg/kg was 90% in assay [2] and 60% in assay [3]. Moreover, the Inhibition in assay [4] is on record as >60%.

As to `CCCCOC(=O)N[C@@H](CNC(=O)C[C@H]1CC(c2ccc(C(=N)N)cc2)=NO1)C(=O)O`, the inhibition in vivo at 0.025 mg/kg in assay [5] came to 90%. The results for the IC50 in assay [6] and in assay [7] were 11 nM and 0.25 nM, respectively.
